Measured values published in ChEMBL document CHEMBL2434966, “Novel N-4-piperazinyl-ciprofloxacin-chalcone hybrids: synthesis, physicochemical properties, anticancer and topoisomerase I and II inhibitory activity” (Eur J Med Chem, 2013).

Assays:
T47D = assay: Growth inhibition of human T47D cells assessed as cell growth at 10^-5 M after 48 hrs by sulforhodamine B assay; assay type: functional; conditions: read-out: Activity
Outline: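 NCI primary one-dose screen: single concentration of 10^-5 M added to culture, 48 h incubation, SRB protein-dye endpoint. Percent growth of treated cells measured spectrophotometrically against untreated controls.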

HT-29 = assay: Growth inhibition of human HT-29 cells after 48 hrs by sulforhodamine B assay; assay type: functional; conditions: HT-29, 48 h; for CC50: read-out: LC50 (the source's name)
Outline: (§1)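 NCI 60-panel five-dose test at 10-fold dilutions, 10^-4 to 10^-8 M, with 48 h continuous exposure and SRB protein read-out. Percent growth derived from time-zero, untreated-control and treated absorbances. GI50 is the concentration where [(Ti-Tz)/(C-Tz)]×100 = 50. TGI is taken at Ti = Tz. LC50 is taken at [(Ti-Tz)/Tz]×100 = -50.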

OVCAR-5 = assay: Growth inhibition of human OVCAR5 cells after 48 hrs by sulforhodamine B assay; assay type: functional; conditions: OVCAR-5, 48 h
Outline: (§2)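 NCI five-dose screen on the full 60-cell-line panel. Cells were given 10-fold dilutions from 10^-4 to 10^-8 M with continuous 48 h exposure, and growth was read by SRB staining. Percent growth was taken from time-zero, control and treated absorbances. GI50, TGI and LC50 were then derived, the GI50 being the concentration that gives a 50% lower net protein increase than control.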

HOP-92 = assay: Growth inhibition of human HOP92 cells after 48 hrs by sulforhodamine B assay; assay type: functional; conditions: HOP-92, 48 h; outline: as §1
NCI-H522 = assay: Growth inhibition of human NCI-H522 cells after 48 hrs by sulforhodamine B assay; assay type: functional; conditions: NCI-H522, 48 h; for CC50: read-out: LC50 (the source's name); outline: as §2
SF-539 = assay: Growth inhibition of human SF539 cells after 48 hrs by sulforhodamine B assay; assay type: functional; conditions: SF-539, 48 h; for CC50: read-out: LC50 (the source's name); outline: as §2
PC-3 = assay: Growth inhibition of human PC3 cells assessed as cell growth at 10^-5 M after 48 hrs by sulforhodamine B assay; assay type: functional; conditions: PC-3, 48 h, read-out: Activity
Outline: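 NCI 60-cell-line primary one-dose screen. Cells were exposed to a single 10^-5 M concentration for 48 h. The end point was sulforhodamine B protein staining, read spectrophotometrically. Results are reported as percent growth of treated cells relative to untreated control cells.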

OVCAR-3 = assay: Growth inhibition of human OVCAR3 cells after 48 hrs by sulforhodamine B assay; assay type: functional; conditions: OVCAR-3, 48 h; for CC50: read-out: LC50 (the source's name); outline: as §2
HL-60(TB) = assay: Growth inhibition of human HL-60(TB) cells assessed as cell growth at 10^-5 M after 48 hrs by sulforhodamine B assay; assay type: functional; conditions: HL-60, 48 h, read-out: Activity
Outline: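 NCI one-dose primary screen: compound added once at 10^-5 M, cultures incubated 48 h, end point by SRB protein-binding dye. Result given as percent growth of treated cells relative to untreated control cells, measured spectrophotometrically.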

A498 = assay: Growth inhibition of human A498 cells after 48 hrs by sulforhodamine B assay; assay type: functional; conditions: A498, 48 h; outline: as §1
M14 [1] = assay: Growth inhibition of human M14 cells after 48 hrs by sulforhodamine B assay; assay type: functional; conditions: M14, 48 h; outline: as §1
ACHN = assay: Growth inhibition of human ACHN cells assessed as cell growth at 10^-5 M after 48 hrs by sulforhodamine B assay; assay type: functional; conditions: read-out: Activity
Outline: (§3)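 NCI 60-cell-line primary screen. Single concentration of 10^-5 M, 48 h incubation. End point by sulforhodamine B protein staining read spectrophotometrically. Reported as percent growth of treated cells relative to untreated control cells.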

SK-MEL-28 = assay: Growth inhibition of human SK-MEL-28 cells after 48 hrs by sulforhodamine B assay; assay type: functional; conditions: SK-MEL-28, 48 h; for CC50: read-out: LC50 (the source's name); outline: as §2
[2] = biological target: DNA topoisomerase 2-alpha (Homo sapiens) (UniProt P11388); assay: Inhibition of human topoisomerase 2alpha-mediated relaxation of supercoiled pBR322 DNA at 100 uM after 30 mins by agarose gel electrophoresis relative to control
Outline: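 Human topo IIα (1 unit) with 200 ng supercoiled pBR322 in Tris-HCl pH 7.9, 50 mM NaCl, 5 mM MgCl2, 1 mM EDTA, 1 mM ATP, BSA, 30 min at 30 °C. DMSO was matched in the enzyme-only control. Stopped with EDTA; 1% agarose/TAE gel, ethidium stain, supercoiled band quantified by UV imaging. Etoposide was the positive control.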

M14 [3] = assay: Growth inhibition of human M14 cells assessed as cell growth at 10^-5 M after 48 hrs by sulforhodamine B assay; assay type: functional; conditions: M14, 48 h, read-out: Activity; outline: as §3

Sequence of DNA topoisomerase 2-alpha (Homo sapiens) (P11388 whole entry): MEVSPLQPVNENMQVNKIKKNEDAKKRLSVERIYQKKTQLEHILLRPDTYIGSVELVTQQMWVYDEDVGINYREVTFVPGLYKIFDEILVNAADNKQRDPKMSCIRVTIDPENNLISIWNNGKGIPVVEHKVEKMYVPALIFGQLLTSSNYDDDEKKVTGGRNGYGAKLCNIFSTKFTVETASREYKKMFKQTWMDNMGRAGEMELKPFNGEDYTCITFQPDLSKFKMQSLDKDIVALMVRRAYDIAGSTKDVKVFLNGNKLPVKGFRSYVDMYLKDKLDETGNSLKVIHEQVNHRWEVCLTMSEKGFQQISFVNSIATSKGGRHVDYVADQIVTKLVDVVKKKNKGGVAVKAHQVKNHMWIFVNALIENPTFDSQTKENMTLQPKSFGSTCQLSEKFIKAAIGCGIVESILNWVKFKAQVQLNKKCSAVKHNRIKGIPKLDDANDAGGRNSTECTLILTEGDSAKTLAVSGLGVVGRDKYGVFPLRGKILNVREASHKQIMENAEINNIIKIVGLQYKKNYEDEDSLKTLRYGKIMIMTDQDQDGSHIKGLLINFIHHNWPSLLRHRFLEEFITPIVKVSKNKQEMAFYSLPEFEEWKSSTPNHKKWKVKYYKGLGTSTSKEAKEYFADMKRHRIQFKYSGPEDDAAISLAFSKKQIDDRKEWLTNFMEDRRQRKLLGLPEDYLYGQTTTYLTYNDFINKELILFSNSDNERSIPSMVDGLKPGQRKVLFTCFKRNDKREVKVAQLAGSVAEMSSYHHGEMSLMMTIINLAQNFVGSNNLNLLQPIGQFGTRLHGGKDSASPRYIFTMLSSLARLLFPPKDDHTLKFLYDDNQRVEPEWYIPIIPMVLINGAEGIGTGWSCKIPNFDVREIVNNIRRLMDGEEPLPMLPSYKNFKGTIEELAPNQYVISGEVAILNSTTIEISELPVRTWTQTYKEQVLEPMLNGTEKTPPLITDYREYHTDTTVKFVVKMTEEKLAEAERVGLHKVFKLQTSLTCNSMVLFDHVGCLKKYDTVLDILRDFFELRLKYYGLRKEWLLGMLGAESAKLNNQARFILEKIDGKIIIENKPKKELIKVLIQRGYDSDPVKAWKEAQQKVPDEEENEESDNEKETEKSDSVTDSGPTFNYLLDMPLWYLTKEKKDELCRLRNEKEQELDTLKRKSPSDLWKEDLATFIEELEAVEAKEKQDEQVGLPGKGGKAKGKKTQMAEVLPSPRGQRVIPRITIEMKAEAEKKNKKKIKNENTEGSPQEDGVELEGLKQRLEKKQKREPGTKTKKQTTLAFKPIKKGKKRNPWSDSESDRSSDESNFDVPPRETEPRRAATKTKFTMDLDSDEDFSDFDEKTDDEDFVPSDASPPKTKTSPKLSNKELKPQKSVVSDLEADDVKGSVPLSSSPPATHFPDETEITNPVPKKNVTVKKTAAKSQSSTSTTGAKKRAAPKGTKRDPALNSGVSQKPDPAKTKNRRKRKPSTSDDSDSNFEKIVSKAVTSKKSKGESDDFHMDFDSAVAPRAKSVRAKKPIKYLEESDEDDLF

O=C(CN1CCN(c2cc3c(cc2F)c(=O)c(C(=O)O)cn3C2CC2)CC1)Nc1ccc(C(=O)/C=C/c2ccccc2)cc1
growth at 10 µM (T47D): 85.1% | GI50 (HT-29): 2.99 µM | TGI (HT-29): 10.3 µM | CC50 (HT-29): > 100 µM | GI50 (OVCAR-5): 5.35 µM | LC50 (OVCAR-5): > 100 µM | TGI (OVCAR-5): > 100 µM | GI50 (HOP-92): 0.43 µM | TGI (HOP-92): 3.82 µM | CC50 (HOP-92; read-out: LC50 (the source's name)): > 100 µM | GI50 (NCI-H522): 1.7 µM | TGI (NCI-H522): 7.78 µM | CC50 (NCI-H522): > 100 µM | GI50 (SF-539): 3.6 µM | TGI (SF-539): > 100 µM | CC50 (SF-539): > 100 µM | growth at 10 µM (PC-3): 55.2% | GI50 (OVCAR-3): 3.64 µM | TGI (OVCAR-3): > 100 µM | CC50 (OVCAR-3): > 100 µM | growth at 10 µM (HL-60(TB)): 40.9% | GI50 (A498): 1.28 µM | LC50 (concentration killing 50% of starting cells) (A498): > 100 µM | TGI (A498): 7.37 µM | GI50 (M14 [1]): 5.22 µM | LC50 (concentration giving 50% net cell kill) (M14 [1]): > 100 µM | TGI (M14 [1]): > 100 µM | growth at 10 µM (ACHN): 40% | GI50 (SK-MEL-28): 18.8 µM | TGI (SK-MEL-28): > 100 µM | CC50 (SK-MEL-28): > 100 µM | inhibition [2]: 35.7% | growth at 10 µM (M14 [3]): 31.9%

COc1cc(/C=C/C(=O)c2ccc(NC(=O)CN3CCN(c4cc5c(cc4F)c(=O)c(C(=O)O)cn5C4CC4)CC3)cc2)cc(OC)c1OC
growth at 10 µM (T47D): 17.6% | GI50 (HT-29): 0.23 µM | TGI (HT-29): 0.63 µM | CC50 (HT-29): 9.13 µM | GI50 (OVCAR-5): 1.87 µM | LC50 (OVCAR-5): > 100 µM | TGI (OVCAR-5): 7.36 µM | GI50 (NCI-H522): 0.66 µM | TGI (NCI-H522): 3.19 µM | CC50 (NCI-H522): 17.9 µM | GI50 (SF-539): 0.49 µM | TGI (SF-539): 2.62 µM | CC50 (SF-539): > 100 µM | growth at 10 µM (PC-3): 21.5% | GI50 (OVCAR-3): 0.29 µM | TGI (OVCAR-3): 0.92 µM | CC50 (OVCAR-3): 9.04 µM | growth at 10 µM (HL-60(TB)): -33.7% | GI50 (A498): 0.36 µM | LC50 (concentration killing 50% of starting cells) (A498): 5.47 µM | TGI (A498): 1.8 µM | GI50 (M14 [1]): 0.77 µM | LC50 (concentration giving 50% net cell kill) (M14 [1]): > 100 µM | TGI (M14 [1]): 7.16 µM | growth at 10 µM (ACHN): 10.8% | GI50 (SK-MEL-28): 1.1 µM | TGI (SK-MEL-28): 17 µM | CC50 (SK-MEL-28): 98.2 µM | inhibition [2]: 5.2% | growth at 10 µM (M14 [3]): -14.1%
